Consider five compounds from ChEMBL document CHEMBL1125337, “Synthesis and antibacterial activity of a series of basic amides of teicoplanin and deglucoteicoplanin with polyamines” (J Med Chem, 1992).

Common to all, as to type: functional
Assay [1] concerns Streptococcus pyogenes. Briefly: Minimum inhibitory concentration against Streptococcus pyogenes L 49. The method, boiled down: (§1)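 MIC (µg/mL) by microbroth dilution in Todd-Hewitt broth, final inoculum 10^4 cfu/mL, incubated 24 h at 37 °C in air.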
The test system of assay [2] is Staphylococcus epidermidis. Description: Minimum inhibitory concentration against Staphylococcus epidermidis ATCC 12228. In outline:
(§2)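 MIC (µg/mL) by microbroth dilution in Iso-Sensitest broth; final inoculum 10^4 cfu/mL; 24 h at 37 °C in air.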

Assay [3] concerns Streptococcus pneumoniae. Description: Minimum inhibitory concentration against Streptococcus pneumoniae L 44. The method, boiled down:
as §1

Assay [4] relates to Escherichia coli. Description: Minimum inhibitory concentration against Escherichia coli L 47. The method, boiled down:
as §2

Assay [5] has as its system Pseudomonas aeruginosa. Description: Minimum inhibitory concentration against Pseudomonas aeruginosa ATCC 10145. The method, boiled down: as §2
The test system of assay [6] is Enterococcus faecalis. Description: Minimum inhibitory concentration against Enterococcus faecalis ATCC 7080. The method, boiled down:
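Microbroth dilution MIC (µg/mL), final inoculum 10^4 cfu/mL, incubated 24 h at 37 °C in air.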

Assay [7] relates to Proteus vulgaris. Description: Minimum inhibitory concentration against Proteus vulgaris ATCC 881. The method, boiled down:
as §2

The subject of assay [8] is Staphylococcus haemolyticus. Description: Minimum inhibitory concentration against Staphylococcus haemolyticus L 602. The method, boiled down:
as §2

For assay [9], the system named is Staphylococcus aureus. Briefly: Minimum inhibitory concentration against Staphylococcus aureus L 165. In outline: as §2

Values after ≈ are worked out from the molar mass of the structure shown.

Usually MIC stands for the smallest concentration in the dilution series that meets the test's criterion for growth inhibition. The low end stands for greater potency, the high end for weaker potency. On to `NCCCN1CCCCN(CCCNC(=O)[C@H]2NC(=O)[C@H]3NC(=O)[C@H](NC(=O)[C@@H]4NC(=O)[C@H]5NC(=O)[C@@H](Cc6ccc(c(Cl)c6)Oc6cc4cc(c6O)Oc4ccc(cc4Cl)[C@H]3O)NC(=O)[C@H](N)c3ccc(O)c(c3)Oc3cc(O)cc5c3)c3ccc(O)c(c3)-c3c(O)cc(O)cc32)CCCC1`, for which the MIC in assay [1] came to 0.063 µg/mL (≈ 0.0438 µM); in assay [2], 0.063 µg/mL (≈ 0.0438 µM); in [3], 0.125 µg/mL (≈ 0.087 µM); in assay [4] it was 4 µg/mL (≈ 2.78 µM); in assay [5], 16 µg/mL (≈ 11.1 µM); in [6], 0.125 µg/mL (≈ 0.087 µM). In addition, the MIC is 128 µg/mL (≈ 89.1 µM) in assay [7], 0.125 µg/mL (≈ 0.087 µM) in [8] and 0.063 µg/mL (≈ 0.0438 µM) in assay [9].

Turning to `N[C@H]1C(=O)N[C@@H]2Cc3ccc(c(Cl)c3)Oc3cc4cc(c3O)Oc3ccc(cc3Cl)[C@@H](O)[C@@H]3NC(=O)[C@H](NC(=O)[C@@H]4NC(=O)[C@@H](NC2=O)c2cc(O)cc(c2)Oc2cc1ccc2O)c1ccc(O)c(c1)-c1c(O)cc(O)cc1[C@@H](C(=O)N1CCNCCNCCNCCNCCNCC1)NC3=O`, the MIC in [1] is 0.25 µg/mL (≈ 0.174 µM); in [2] it was 0.125 µg/mL (≈ 0.0868 µM); in assay [3], 0.25 µg/mL (≈ 0.174 µM); in assay [4], more than 128 µg/mL; in [5], more than 128 µg/mL; in [6] it was 0.5 µg/mL (≈ 0.347 µM). The figures for the MIC in assay [7], in assay [8] and in [9] were more than 128 µg/mL, 1 µg/mL (≈ 0.695 µM) and 0.125 µg/mL (≈ 0.0868 µM), respectively.

Consider `CN(C)CCCN1CCCCN(C(=O)[C@H]2NC(=O)[C@H]3NC(=O)[C@H](NC(=O)[C@@H]4NC(=O)[C@H]5NC(=O)[C@@H](Cc6ccc(c(Cl)c6)Oc6cc4cc(c6O)Oc4ccc(cc4Cl)[C@H]3O)NC(=O)[C@H](N)c3ccc(O)c(c3)Oc3cc(O)cc5c3)c3ccc(O)c(c3)-c3c(O)cc(O)cc32)CCCC1`, for which the minimum inhibitory concentration (MIC) in [1] stood at 0.063 µg/mL (≈ 0.0447 µM); in assay [2], 0.063 µg/mL (≈ 0.0447 µM); in [3], 0.125 µg/mL (≈ 0.0888 µM); in [4] it was 8 µg/mL (≈ 5.68 µM); in assay [5], 32 µg/mL (≈ 22.7 µM); in [6], 0.125 µg/mL (≈ 0.0888 µM). Besides, the MIC was found to be 128 µg/mL (≈ 90.9 µM) in [7] and 0.063 µg/mL (≈ 0.0447 µM) in assay [9].

On to `N[C@H]1C(=O)N[C@@H]2Cc3ccc(c(Cl)c3)Oc3cc4cc(c3O)Oc3ccc(cc3Cl)[C@@H](O)[C@@H]3NC(=O)[C@H](NC(=O)[C@@H]4NC(=O)[C@@H](NC2=O)c2cc(O)cc(c2)Oc2cc1ccc2O)c1ccc(O)c(c1)-c1c(O)cc(O)cc1[C@@H](C(=O)NCCN1CCCCNCCCC1)NC3=O`, for which the MIC in assay [1] was determined as 0.063 µg/mL (≈ 0.0461 µM); in assay [2], 0.063 µg/mL (≈ 0.0461 µM); in [3], 0.125 µg/mL (≈ 0.0915 µM); in assay [4], 8 µg/mL (≈ 5.86 µM); in assay [5] it was 64 µg/mL (≈ 46.8 µM); in assay [6], 0.125 µg/mL (≈ 0.0915 µM). Further, the minimal inhibitory concentration (MIC) in assay [7] was determined as 64 µg/mL (≈ 46.8 µM); in [8] it was 0.125 µg/mL (≈ 0.0915 µM); in assay [9], 0.125 µg/mL (≈ 0.0915 µM).

As for `CCN(CC)CCN(CCCN)CCCNC(=O)[C@H]1NC(=O)[C@H]2NC(=O)[C@H](NC(=O)[C@@H]3NC(=O)[C@H]4NC(=O)[C@@H](Cc5ccc(c(Cl)c5)Oc5cc3cc(c5O)Oc3ccc(cc3Cl)[C@H]2O)NC(=O)[C@H](N)c2ccc(O)c(c2)Oc2cc(O)cc4c2)c2ccc(O)c(c2)-c2c(O)cc(O)cc21`, the MIC in [1] was found to be 0.125 µg/mL (≈ 0.0886 µM); in assay [2], 0.032 µg/mL (≈ 0.0227 µM); in [3], 0.125 µg/mL (≈ 0.0886 µM); in [4] it was 32 µg/mL (≈ 22.7 µM); in [5], 128 µg/mL (≈ 90.7 µM); in [6] it was 0.125 µg/mL (≈ 0.0886 µM). Also, the MIC in assay [7] is more than 128 µg/mL; in assay [8], 0.125 µg/mL (≈ 0.0886 µM); in assay [9] it was 0.125 µg/mL (≈ 0.0886 µM).
